# Assay results from ChEMBL document CHEMBL1123417, “New structure-activity relationships of the quinolone antibacterials using the target enzyme. The development and application of a DNA gyrase assay” (J Med Chem, 1986).
# Tested on: Staphylococcus aureus
# Assay: Antibacterial activity against Staphylococcus aureus (H228)
# Conditions: not given
row,MIC [µg/mL],Structure (SMILES)
1,0.8,CCn1cc(C(=O)O)c(=O)c2cc(F)c(N3CCCC3)cc21
2,100,CCn1cc(C(=O)O)c(=O)c2cc(F)c(/C=N/O)nc21
3,> 100,CCn1cc(C(=O)O)c(=O)c2ccc(/C=C/N3CCN(C)CC3)nc21
4,1.6,CCn1cc(C(=O)O)c(=O)c2cc(F)c(N3CCN(CC#N)CC3)cc21
5,50,CCn1cc(C(=O)O)c(=O)c2ccc(N3CCNCC3)nc21
6,0.2,CCn1cc(C(=O)O)c(=O)c2cc(F)c(N3CCSC3)cc21
7,50,CCn1cc(C(=O)O)c(=O)c2cc(F)c(F)c(F)c21
8,0.4,CCn1cc(C(=O)O)c(=O)c2cc(F)c(N3CCN(C)CC3)c(F)c21

row,Structure (SMILES),MIC [µg/mL]
1,CCn1cc(C(=O)O)c(=O)c2cc(F)c(N3CCNCC3)c(F)c21,3.1

# Tested on: Escherichia coli
# Assay: Antibacterial activity against Escherichia coli (H560)
# Conditions: not given
row,MIC [µg/mL],Structure (SMILES)
1,1.6,CCn1cc(C(=O)O)c(=O)c2cc(F)c(N3CCCC3)cc21
2,> 100,CCn1cc(C(=O)O)c(=O)c2cc(F)c(/C=N/O)nc21
3,> 100,CCn1cc(C(=O)O)c(=O)c2ccc(/C=C/N3CCN(C)CC3)nc21
4,0.8,CCn1cc(C(=O)O)c(=O)c2cc(F)c(N3CCN(CC#N)CC3)cc21
5,3.1,CCn1cc(C(=O)O)c(=O)c2ccc(N3CCNCC3)nc21
6,0.2,CCn1cc(C(=O)O)c(=O)c2cc(F)c(N3CCSC3)cc21
7,6.3,CCn1cc(C(=O)O)c(=O)c2cc(F)c(F)c(F)c21
8,0.1,CCn1cc(C(=O)O)c(=O)c2cc(F)c(N3CCN(C)CC3)c(F)c21

row,Structure (SMILES),MIC [µg/mL]
1,CCn1cc(C(=O)O)c(=O)c2cc(F)c(N3CCNCC3)c(F)c21,0.1

# Biological target: DNA gyrase (Escherichia coli) (UniProt P0AES6+P0AES4)
# Assay: not given
# Conditions: not given
row,gyrase cleavage conc [µg/mL],Structure (SMILES)
1,5,CCn1cc(C(=O)O)c(=O)c2cc(F)c(N3CCCC3)cc21
2,50,CCn1cc(C(=O)O)c(=O)c2cc(F)c(/C=N/O)nc21
3,> 100,CCn1cc(C(=O)O)c(=O)c2ccc(/C=C/N3CCN(C)CC3)nc21
4,10,CCn1cc(C(=O)O)c(=O)c2cc(F)c(N3CCN(CC#N)CC3)cc21
5,75,CCn1cc(C(=O)O)c(=O)c2ccc(N3CCNCC3)nc21
6,5,CCn1cc(C(=O)O)c(=O)c2cc(F)c(N3CCSC3)cc21
7,38,CCn1cc(C(=O)O)c(=O)c2cc(F)c(F)c(F)c21
8,2.5,CCn1cc(C(=O)O)c(=O)c2cc(F)c(N3CCN(C)CC3)c(F)c21

row,Structure (SMILES),gyrase cleavage conc [µg/mL]
1,CCn1cc(C(=O)O)c(=O)c2cc(F)c(N3CCNCC3)c(F)c21,1

# Tested on: Escherichia coli
# Assay: Antibacterial activity against Escherichia coli (vogel)
# Conditions: not given
row,MIC [µg/mL],Structure (SMILES)
1,1.6,CCn1cc(C(=O)O)c(=O)c2cc(F)c(N3CCCC3)cc21
2,6.3,CCn1cc(C(=O)O)c(=O)c2cc(F)c(/C=N/O)nc21
3,> 100,CCn1cc(C(=O)O)c(=O)c2ccc(/C=C/N3CCN(C)CC3)nc21
4,0.4,CCn1cc(C(=O)O)c(=O)c2cc(F)c(N3CCN(CC#N)CC3)cc21
5,6.3,CCn1cc(C(=O)O)c(=O)c2ccc(N3CCNCC3)nc21
6,0.2,CCn1cc(C(=O)O)c(=O)c2cc(F)c(N3CCSC3)cc21
7,1.6,CCn1cc(C(=O)O)c(=O)c2cc(F)c(F)c(F)c21
8,0.2,CCn1cc(C(=O)O)c(=O)c2cc(F)c(N3CCN(C)CC3)c(F)c21

row,Structure (SMILES),MIC [µg/mL]
1,CCn1cc(C(=O)O)c(=O)c2cc(F)c(N3CCNCC3)c(F)c21,0.2

# Tested on: Pseudomonas aeruginosa
# Assay: Antibacterial activity against Pseudomonas aeruginosa (UI-18)
# Conditions: not given
row,MIC [µg/mL],Structure (SMILES)
1,> 100,CCn1cc(C(=O)O)c(=O)c2cc(F)c(N3CCCC3)cc21
2,100,CCn1cc(C(=O)O)c(=O)c2cc(F)c(/C=N/O)nc21
3,> 100,CCn1cc(C(=O)O)c(=O)c2ccc(/C=C/N3CCN(C)CC3)nc21
4,6.3,CCn1cc(C(=O)O)c(=O)c2cc(F)c(N3CCN(CC#N)CC3)cc21
5,12.5,CCn1cc(C(=O)O)c(=O)c2ccc(N3CCNCC3)nc21
6,3.1,CCn1cc(C(=O)O)c(=O)c2cc(F)c(N3CCSC3)cc21
7,> 100,CCn1cc(C(=O)O)c(=O)c2cc(F)c(F)c(F)c21
8,0.8,CCn1cc(C(=O)O)c(=O)c2cc(F)c(N3CCN(C)CC3)c(F)c21

row,Structure (SMILES),MIC [µg/mL]
1,CCn1cc(C(=O)O)c(=O)c2cc(F)c(N3CCNCC3)c(F)c21,1.6

# Biological target: DNA gyrase (Escherichia coli, UniProt P0AES4+P0AES6)
# Assay: Inhibitory concentration in supercoiling inhibition Escherichia coli DNA gyrase assay
# Type: protein-complex assay
# Conditions: read-out: I50 (converted)
# How it was run: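 Gyrase A and B subunits purified from E. coli H560, each titrated to fully supercoil relaxed Col E1 plasmid (~0.3 μg/mL). Drug in 0.1 N KOH, 40 min at 30 °C, then ATP for 10 min. SDS/proteinase K quench, 1% agarose gel, ethidium stain. Serial dilutions start at 200 μg/mL. I50 is the mean of the initial-inhibition and 100%-inhibition concentrations.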
row,Structure (SMILES),IC50 [µM]
1,CCn1cc(C(=O)O)c(=O)c2cc(F)c(N3CCCC3)cc21,85.4
2,CCn1cc(C(=O)O)c(=O)c2cc(F)c(N3CCNCC3)c(F)c21,18.7

# Tested on: Streptococcus pneumoniae
# Assay: Antibacterial activity against Streptococcus pneumoniae (SV-1)
# Conditions: not given
row,MIC [µg/mL],Structure (SMILES)
1,12.5,CCn1cc(C(=O)O)c(=O)c2cc(F)c(N3CCCC3)cc21
2,100,CCn1cc(C(=O)O)c(=O)c2cc(F)c(/C=N/O)nc21
3,> 100,CCn1cc(C(=O)O)c(=O)c2ccc(/C=C/N3CCN(C)CC3)nc21
4,6.3,CCn1cc(C(=O)O)c(=O)c2cc(F)c(N3CCN(CC#N)CC3)cc21
5,50,CCn1cc(C(=O)O)c(=O)c2ccc(N3CCNCC3)nc21
6,12.5,CCn1cc(C(=O)O)c(=O)c2cc(F)c(N3CCSC3)cc21
7,> 100,CCn1cc(C(=O)O)c(=O)c2cc(F)c(F)c(F)c21
8,3.1,CCn1cc(C(=O)O)c(=O)c2cc(F)c(N3CCN(C)CC3)c(F)c21

row,Structure (SMILES),MIC [µg/mL]
1,CCn1cc(C(=O)O)c(=O)c2cc(F)c(N3CCNCC3)c(F)c21,3.1

# Tested on: Klebsiella pneumoniae
# Assay: Antibacterial activity against Klebsiella pneumonia (MGH-2)
# Conditions: not given
row,MIC [µg/mL],Structure (SMILES)
1,> 100,CCn1cc(C(=O)O)c(=O)c2cc(F)c(N3CCCC3)cc21
2,12.5,CCn1cc(C(=O)O)c(=O)c2cc(F)c(/C=N/O)nc21
3,> 100,CCn1cc(C(=O)O)c(=O)c2ccc(/C=C/N3CCN(C)CC3)nc21
4,0.8,CCn1cc(C(=O)O)c(=O)c2cc(F)c(N3CCN(CC#N)CC3)cc21
5,12.5,CCn1cc(C(=O)O)c(=O)c2ccc(N3CCNCC3)nc21
6,0.4,CCn1cc(C(=O)O)c(=O)c2cc(F)c(N3CCSC3)cc21
7,6.3,CCn1cc(C(=O)O)c(=O)c2cc(F)c(F)c(F)c21
8,0.4,CCn1cc(C(=O)O)c(=O)c2cc(F)c(N3CCN(C)CC3)c(F)c21

row,Structure (SMILES),MIC [µg/mL]
1,CCn1cc(C(=O)O)c(=O)c2cc(F)c(N3CCNCC3)c(F)c21,0.1
